Experiments:
[1] = target: T1, Amine oxidase [flavin-containing] B (Bos taurus, UniProt P56560); assay: Inhibition constant was evaluated against mitochondrial Monoamine oxidase B
T1 sequence (P56560 whole entry): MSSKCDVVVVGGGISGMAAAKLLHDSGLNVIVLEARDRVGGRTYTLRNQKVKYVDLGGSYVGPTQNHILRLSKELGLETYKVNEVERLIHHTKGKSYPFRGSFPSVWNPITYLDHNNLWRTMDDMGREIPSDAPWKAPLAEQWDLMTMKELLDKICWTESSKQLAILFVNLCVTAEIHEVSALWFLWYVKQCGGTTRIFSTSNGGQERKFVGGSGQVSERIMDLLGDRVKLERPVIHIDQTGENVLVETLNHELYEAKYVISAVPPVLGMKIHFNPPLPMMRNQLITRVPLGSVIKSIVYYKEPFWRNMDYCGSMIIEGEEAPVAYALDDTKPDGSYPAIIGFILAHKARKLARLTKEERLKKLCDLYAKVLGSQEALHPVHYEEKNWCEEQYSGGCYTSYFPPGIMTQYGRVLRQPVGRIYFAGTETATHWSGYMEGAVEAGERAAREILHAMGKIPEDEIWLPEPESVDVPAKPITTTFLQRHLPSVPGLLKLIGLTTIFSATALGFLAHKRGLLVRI
Outline: (§1)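 MAO B (20 μL of 2.6 mg/mL) was added to the amine hydrochloride at various concentrations, in 100 mM Tris pH 9.0 with 4% v/v DMSO. The mixture was incubated at 25 °C. At intervals an aliquot was diluted 1:50 into 1.0 mM benzylamine in the same buffer, and activity was read as the change in absorbance at 250 nm. Activity is expressed relative to a no-inactivator DMSO control. K_I and k_inact were derived by the Kitz–Wilson method.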

[2] = target: T1, Amine oxidase [flavin-containing] B; assay: K inact/KI against Monoamine oxidase B; outline: as §1
[3] = target: T1, Amine oxidase [flavin-containing] B; assay: Inactivation constant was determined against mitochondrial Monoamine oxidase B; outline: as §1

Row | Ki [1] [µM] | kinact/KI [2] [M⁻¹ s⁻¹] | kinact [3] [s⁻¹] | SMILES
1 | 260 | 18.3 | 0.00467 | NCC12C3C4C1C1C2C3C41C1CC1 (centres undefined)
2 | 120 | 105 | 0.0125 | NCC12C3C4C1C1C2C3C41c1ccccc1 (centres undefined)
3 | 170 | 3.17 | 0.00055 | NCC12C3C4C5C3C1C5C42 (centres undefined)
